Where a chain is given by its changes, count along the chain named. “And” between values parts separate entries of the source, which are not always exact repeats. Equal entries are not always repeated.
Legend:
[1] = molecular target: K2P3.1 (TASK-1) (Mus musculus, UniProt O35111); experiment: Two-electrode voltage clamp in Xenopus oocytes, K2P3.1; type: cell-based, Murine; details: at 100 μM compound
Outline: (§1)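 Murine channel cDNAs in pGEMHE/pMO were expressed in Xenopus oocytes and recorded by two-electrode voltage clamp. Bath contained 2 mM [K+]o at pH 7.4. Currents were elicited by a −150 to 50 mV ramp from a −80 mV holding potential. Responses were normalized to basal channel activity and fit with a modified Hill equation (EC50, Imax/Imin, Hill coefficient H). Values are mean ± SD or SEM from ≥2 independent experiments.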

[2] = molecular target: T1, K2P2.1 (TREK-1) (Mus musculus, UniProt P97438); experiment: Two-electrode voltage clamp in Xenopus oocytes, K2P2.1; type: cell-based, Murine
T1 sequence (P97438 1-411 isoform P97438-2): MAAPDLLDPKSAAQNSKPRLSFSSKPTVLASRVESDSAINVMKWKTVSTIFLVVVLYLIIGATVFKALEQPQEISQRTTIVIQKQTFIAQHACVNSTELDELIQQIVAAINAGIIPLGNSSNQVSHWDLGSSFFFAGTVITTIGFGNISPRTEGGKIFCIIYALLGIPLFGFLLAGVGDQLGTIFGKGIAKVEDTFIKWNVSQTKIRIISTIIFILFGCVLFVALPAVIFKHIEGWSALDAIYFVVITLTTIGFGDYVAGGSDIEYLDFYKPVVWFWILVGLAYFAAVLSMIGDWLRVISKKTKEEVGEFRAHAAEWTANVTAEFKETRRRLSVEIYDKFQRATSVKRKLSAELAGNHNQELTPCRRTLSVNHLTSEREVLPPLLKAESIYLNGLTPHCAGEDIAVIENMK

[3] = molecular target: Kv7.2 (KCNQ2) (Homo sapiens, UniProt O43526); experiment: Two-electrode voltage clamp in Xenopus oocytes, Kv7.2; type: cell-based; details: at 100 μM
[4] = molecular target: K2P9.1 (TASK-3) (Mus musculus, UniProt Q3LS21); experiment: Two-electrode voltage clamp in Xenopus oocytes, K2P9.1; type: cell-based, Murine
Outline: as §1

[5] = molecular target: T2, K2P10.1 (TREK-2) (Mus musculus, UniProt Q8BUW1); experiment: Two-electrode voltage clamp in Xenopus oocytes, K2P10.1; type: cell-based, Murine
T2 sequence (Q8BUW1 1-535): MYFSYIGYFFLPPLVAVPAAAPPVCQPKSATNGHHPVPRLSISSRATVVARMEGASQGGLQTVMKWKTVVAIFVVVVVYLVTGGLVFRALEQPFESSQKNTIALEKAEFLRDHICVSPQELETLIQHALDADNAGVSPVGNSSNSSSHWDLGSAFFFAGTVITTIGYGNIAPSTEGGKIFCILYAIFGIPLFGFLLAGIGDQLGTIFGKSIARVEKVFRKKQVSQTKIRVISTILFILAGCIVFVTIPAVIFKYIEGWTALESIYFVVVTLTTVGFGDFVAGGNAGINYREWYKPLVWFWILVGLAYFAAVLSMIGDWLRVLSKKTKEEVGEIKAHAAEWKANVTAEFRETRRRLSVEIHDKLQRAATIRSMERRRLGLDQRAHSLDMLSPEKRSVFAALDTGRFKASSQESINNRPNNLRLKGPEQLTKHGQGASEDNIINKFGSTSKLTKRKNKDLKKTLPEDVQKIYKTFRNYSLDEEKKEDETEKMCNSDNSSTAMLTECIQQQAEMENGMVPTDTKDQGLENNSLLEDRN
Outline: as §1

[6] = molecular target: T3, K2P2.1 (TREK-1) W275S (Mus musculus, UniProt P97438, W290S); experiment: Two-electrode voltage clamp in Xenopus oocytes, W275S mutant; type: cell-based, Murine
T3 sequence (P97438 1-411 isoform P97438-2 W275S): T1 sequence (P97438 1-411 isoform P97438-2) with W275S
Outline: as §1

[7] = molecular target: T1, K2P2.1 (TREK-1); experiment: Excised membrane patches; type: cell-based, Murine; details: 0 mV, 20 μM
[8] = molecular target: T4, K2P5.1 (TASK-2) (Mus musculus, UniProt F6V9U5); experiment: Two-electrode voltage clamp in Xenopus oocytes, K2P5.1; type: cell-based, Murine; details: at 100 μM compound
T4 sequence (F6V9U5 1-502): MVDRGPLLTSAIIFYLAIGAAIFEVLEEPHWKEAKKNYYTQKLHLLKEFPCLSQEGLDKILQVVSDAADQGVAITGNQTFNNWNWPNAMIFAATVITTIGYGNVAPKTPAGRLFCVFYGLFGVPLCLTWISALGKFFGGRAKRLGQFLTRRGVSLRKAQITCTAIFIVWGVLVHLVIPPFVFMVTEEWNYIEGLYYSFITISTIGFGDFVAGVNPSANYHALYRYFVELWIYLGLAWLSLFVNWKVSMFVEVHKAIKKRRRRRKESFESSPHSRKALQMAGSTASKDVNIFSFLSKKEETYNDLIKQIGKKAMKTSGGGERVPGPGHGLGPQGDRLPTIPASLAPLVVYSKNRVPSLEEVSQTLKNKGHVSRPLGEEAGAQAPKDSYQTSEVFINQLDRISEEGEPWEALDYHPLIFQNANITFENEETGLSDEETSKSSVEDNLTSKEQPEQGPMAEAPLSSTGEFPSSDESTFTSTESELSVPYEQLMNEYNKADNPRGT
Outline: as §1

[9] = molecular target: T5, K2P2.1 (TREK-1) G137I (Mus musculus, UniProt P97438, G152I); experiment: Two-electrode voltage clamp in Xenopus oocytes, G137I mutant; type: cell-based, Murine
T5 sequence (P97438 1-411 isoform P97438-2 G137I): T1 sequence (P97438 1-411 isoform P97438-2) with G137I

[10] = molecular target: T6, K2P18.1 (TRESK) (Mus musculus, UniProt Q6VV64); experiment: Two-electrode voltage clamp in Xenopus oocytes, K2P18.1; type: cell-based, Murine; details: at 100 μM compound
T6 sequence (Q6VV64 1-394): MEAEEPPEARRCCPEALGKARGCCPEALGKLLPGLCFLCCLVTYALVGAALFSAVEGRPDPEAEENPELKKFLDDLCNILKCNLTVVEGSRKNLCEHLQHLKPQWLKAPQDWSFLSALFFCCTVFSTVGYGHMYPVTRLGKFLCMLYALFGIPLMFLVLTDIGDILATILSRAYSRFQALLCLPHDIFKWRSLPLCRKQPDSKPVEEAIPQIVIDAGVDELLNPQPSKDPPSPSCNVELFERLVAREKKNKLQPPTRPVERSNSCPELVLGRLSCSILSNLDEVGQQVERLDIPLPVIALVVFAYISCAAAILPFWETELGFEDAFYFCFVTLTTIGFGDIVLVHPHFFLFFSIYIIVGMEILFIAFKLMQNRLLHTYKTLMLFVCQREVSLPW
Outline: as §1

[11] = molecular target: T7, K2P2.1 (TREK-1)-3G (Mus musculus, UniProt P97438); experiment: Two-electrode voltage clamp in Xenopus oocytes, 3G mutant; type: cell-based, Murine
T7 sequence (P97438 16-426): T1 sequence (P97438 1-411 isoform P97438-2) with M1V

[12] = molecular target: T8, K2P4.1 (TRAAK) (Mus musculus, UniProt O88454); experiment: Two-electrode voltage clamp in Xenopus oocytes, K2P4.1; type: cell-based, Murine
T8 sequence (O88454 1-398): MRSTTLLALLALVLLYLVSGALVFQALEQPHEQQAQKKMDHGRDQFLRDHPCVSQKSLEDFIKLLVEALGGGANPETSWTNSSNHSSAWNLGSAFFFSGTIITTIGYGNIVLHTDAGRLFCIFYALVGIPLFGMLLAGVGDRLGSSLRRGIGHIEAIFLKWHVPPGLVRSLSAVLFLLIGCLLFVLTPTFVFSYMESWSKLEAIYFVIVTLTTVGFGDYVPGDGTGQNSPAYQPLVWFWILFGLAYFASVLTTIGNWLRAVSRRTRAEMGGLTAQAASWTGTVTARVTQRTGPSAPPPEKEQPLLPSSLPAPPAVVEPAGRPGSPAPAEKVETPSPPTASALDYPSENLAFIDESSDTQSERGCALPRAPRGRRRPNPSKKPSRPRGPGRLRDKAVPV
Outline: as §1

[13] = molecular target: T1, K2P2.1 (TREK-1); experiment: Whole cell patch clamp in HEK-293T cells, K2P2.1; type: cell-based, Murine
[14] = test system: K2P2.1 (TREK-1); details: at 1.6 mM; cited from earlier work
[15] = whole-cell, HEK-293T, 0 mV, 20 μM

K2P3.1 (TASK-1), sequence (O35111 whole entry): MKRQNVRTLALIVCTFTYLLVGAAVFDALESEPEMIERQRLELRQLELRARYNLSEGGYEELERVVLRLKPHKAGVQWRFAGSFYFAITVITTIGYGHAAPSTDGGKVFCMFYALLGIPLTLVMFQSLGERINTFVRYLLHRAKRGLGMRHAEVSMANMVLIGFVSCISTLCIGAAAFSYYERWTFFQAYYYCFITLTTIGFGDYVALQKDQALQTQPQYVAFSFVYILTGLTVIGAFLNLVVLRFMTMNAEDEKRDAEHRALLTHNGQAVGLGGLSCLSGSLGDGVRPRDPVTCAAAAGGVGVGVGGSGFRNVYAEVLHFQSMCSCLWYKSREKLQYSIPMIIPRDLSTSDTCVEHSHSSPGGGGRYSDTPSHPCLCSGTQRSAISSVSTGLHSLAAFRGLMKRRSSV
K2P9.1 (TASK-3), sequence (Q3LS21 whole entry): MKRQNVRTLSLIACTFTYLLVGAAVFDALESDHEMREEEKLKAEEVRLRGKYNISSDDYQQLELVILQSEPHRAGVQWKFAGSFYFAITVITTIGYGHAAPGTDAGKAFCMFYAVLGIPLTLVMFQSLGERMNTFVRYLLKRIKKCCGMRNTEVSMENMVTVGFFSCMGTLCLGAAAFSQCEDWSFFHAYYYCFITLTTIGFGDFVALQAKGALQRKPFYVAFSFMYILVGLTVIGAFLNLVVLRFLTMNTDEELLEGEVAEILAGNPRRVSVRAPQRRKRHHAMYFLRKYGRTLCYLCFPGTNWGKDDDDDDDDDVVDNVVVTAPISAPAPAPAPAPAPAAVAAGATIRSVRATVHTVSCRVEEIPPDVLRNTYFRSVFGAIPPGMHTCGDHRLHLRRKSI
Kv7.2 (KCNQ2), sequence (O43526 whole entry): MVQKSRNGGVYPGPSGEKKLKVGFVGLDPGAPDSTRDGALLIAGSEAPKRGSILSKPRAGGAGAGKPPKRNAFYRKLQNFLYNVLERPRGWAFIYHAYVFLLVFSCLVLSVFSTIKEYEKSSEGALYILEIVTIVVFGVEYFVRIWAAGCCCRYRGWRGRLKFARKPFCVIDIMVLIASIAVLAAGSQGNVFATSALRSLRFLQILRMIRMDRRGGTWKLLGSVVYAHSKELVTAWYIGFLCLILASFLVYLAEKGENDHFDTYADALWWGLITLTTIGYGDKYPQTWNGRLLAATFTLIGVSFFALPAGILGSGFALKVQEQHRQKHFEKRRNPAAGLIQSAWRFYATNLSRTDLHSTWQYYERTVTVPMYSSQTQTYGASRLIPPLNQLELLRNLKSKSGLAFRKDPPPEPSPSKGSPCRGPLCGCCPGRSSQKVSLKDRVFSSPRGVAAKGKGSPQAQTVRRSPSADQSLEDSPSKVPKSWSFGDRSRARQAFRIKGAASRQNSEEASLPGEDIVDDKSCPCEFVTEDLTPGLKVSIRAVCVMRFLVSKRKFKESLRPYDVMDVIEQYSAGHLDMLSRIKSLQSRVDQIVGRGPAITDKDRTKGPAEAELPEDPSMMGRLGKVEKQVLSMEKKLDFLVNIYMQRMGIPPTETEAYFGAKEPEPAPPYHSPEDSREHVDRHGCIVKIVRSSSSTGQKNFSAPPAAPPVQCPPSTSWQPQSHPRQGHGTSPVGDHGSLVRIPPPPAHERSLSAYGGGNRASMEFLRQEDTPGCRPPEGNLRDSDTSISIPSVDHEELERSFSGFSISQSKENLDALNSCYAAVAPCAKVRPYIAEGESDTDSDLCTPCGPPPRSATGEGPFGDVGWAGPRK

## CC1(C)c2cc(Cl)ccc2N(CCc2nnn[nH]2)c2ccc(Cl)cc21 [ML67-33, 2,7-dichloro-9,9-dimethyl-10-[2-(1H-tetrazol-5-yl)-ethyl]-9,10-dihydro-acridine]
[1]
  Emax (fold): 1.1 ± 0.0 fold and 1.1 ± 0.1 ^d fold
[2]; EC50 compared to ML67-18
  improved potency (fold): 5 fold
[2]; Xenopus oocytes
  H (cooperativity coefficient from the Hill equation): 3.6 ± 0.4
[2]; Xenopus oocytes, at 100 μM compound
  Emax (fold): 11.1 ± 0.4 fold
[2]; Xenopus oocytes, normalized to basal activity
  Emax (fold): 11.1 ± 0.4 fold and ~11 fold
[3]
  effect on Kv7.2 (KCNQ2) (in words): no effect
[4]; at 100 μM
  Emax: 1.7 ± 0.3
[4]; at 150 μM
  Emax (fold): 2.1 ± 0.4 at 150 μM fold
[5]
  Emax (fold): 11.4 ± 1.8 fold
  H (cooperativity coefficient from the Hill equation): 1.6 ± 0.6
[5]; at 100 μM
  Emax: 11.4 ± 1.8
[6]
  Emax (fold): 5.1 ± 0.6 fold
  H (cooperativity coefficient from the Hill equation): 1.6 ± 0.7
[7]; inside-out patch
  t1/2act: 10.8 ± 1.3 s
  t1/2wash: 22.0 ± 5.1 s
[7]; outside-out patch
  t1/2act: 4.6 ± 0.9 s
  t1/2wash: 3.1 ± 0.7 s
[8]
  Emax (fold): 2.0 ± 0.1 fold
[9]
  response to activation (in words): completely resistant
[9]; at 150 μM
  Emax (fold): 0.9 ± 0.1 at 150 μM fold
[10]
  Emax (fold): 0.9 ± 0.1 fold and 0.9 ± 0.1 ^d fold
[11]
  EC50: 49.4 ± 1.1 µM
  H (cooperativity coefficient from the Hill equation): 2.2 ± 0.4
[12]
  H (cooperativity coefficient from the Hill equation): 1.8 ± 0.4
[12]; at 100 μM compound
  Emax (fold): 14.7 ± 1.12 fold and 14.7 ± 1.1 fold and 14.7 ± 1.1 ^d fold
[13]; HEK293 cells
  Emax (fold): 11.4 ± 1.1 fold
  H (cooperativity coefficient from the Hill equation): 2.3 ± 0.7
[13]; HEK cells, at 100 μM
  Emax: 11.4 ± 1.1
[13]; [15]
  half-maximal activation time (t1/2act): 4.1 ± 0.5 s
  time of return to baseline following washout (t1/2wash): 3.9 ± 0.5 s

## ClC(Cl)Cl [chloroform]
[14]
  reported activation (fold): 5.5 fold
